HCT116 PTEN-null – PTEN-deleted cell growth suppression | viability, % at 10 µM | AID 827 | hit rate 1.2% among 140,000 | HCT116 PTEN-null viability, CellTiter-Glo, 60 h; stronger effect = lower value;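 active = viability at or below a set limit, 4 SD under the median of all tested compounds, cut at about 3.7% in these data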;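 also: PTEN knockout HCT116 line with beta catenin targeted HCT116 as companion control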
H69AR inhibit – growth inhibitors of human H69AR lung tumor cells. viability, % at 10 µM. H69AR lung tumor viability, ATP luminescence, 72 h; stronger effect = lower value. hit rate 6% among 85,000. AID 598;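 active = viability at or below 40%; inactive = viability above 40%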;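 also: multidrug resistant small cell line overexpressing MRP-1 efflux transporter; 100% = mean luminescence of untreated control wells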
HUVEC inhibit – inhibitors of human endothelial cell proliferation; HUVEC proliferation, CellTiter-Glo luminescence, 72 h; stronger effect = lower value; viability, % at 10 µM (by protocol); hit rate 1.1% among 86,000; AID 648;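 active = viability at or below 30%; inactive = viability above 30%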;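 also: 100% = median luminescence of DMSO-only cell control wells on each plate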
Pyk2 oligo antag – antagonists of human Pyk2 oligomerization; Q293 cells, Pyk2 FERM NanoBiT luminescence; stronger effect = lower value; AID 1347419; z-score (the deposit names both 25 µM and 10 µM); hit rate 0.83% among 99,000;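 active = Z-score of -3 or lower, scaled per plate to the spread of control and sample wells; inactive = z-score above -3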;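 also: negative z-score means lost luminescence so less FERM oligomerization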
Target sequence (Q14289 whole entry, looked up): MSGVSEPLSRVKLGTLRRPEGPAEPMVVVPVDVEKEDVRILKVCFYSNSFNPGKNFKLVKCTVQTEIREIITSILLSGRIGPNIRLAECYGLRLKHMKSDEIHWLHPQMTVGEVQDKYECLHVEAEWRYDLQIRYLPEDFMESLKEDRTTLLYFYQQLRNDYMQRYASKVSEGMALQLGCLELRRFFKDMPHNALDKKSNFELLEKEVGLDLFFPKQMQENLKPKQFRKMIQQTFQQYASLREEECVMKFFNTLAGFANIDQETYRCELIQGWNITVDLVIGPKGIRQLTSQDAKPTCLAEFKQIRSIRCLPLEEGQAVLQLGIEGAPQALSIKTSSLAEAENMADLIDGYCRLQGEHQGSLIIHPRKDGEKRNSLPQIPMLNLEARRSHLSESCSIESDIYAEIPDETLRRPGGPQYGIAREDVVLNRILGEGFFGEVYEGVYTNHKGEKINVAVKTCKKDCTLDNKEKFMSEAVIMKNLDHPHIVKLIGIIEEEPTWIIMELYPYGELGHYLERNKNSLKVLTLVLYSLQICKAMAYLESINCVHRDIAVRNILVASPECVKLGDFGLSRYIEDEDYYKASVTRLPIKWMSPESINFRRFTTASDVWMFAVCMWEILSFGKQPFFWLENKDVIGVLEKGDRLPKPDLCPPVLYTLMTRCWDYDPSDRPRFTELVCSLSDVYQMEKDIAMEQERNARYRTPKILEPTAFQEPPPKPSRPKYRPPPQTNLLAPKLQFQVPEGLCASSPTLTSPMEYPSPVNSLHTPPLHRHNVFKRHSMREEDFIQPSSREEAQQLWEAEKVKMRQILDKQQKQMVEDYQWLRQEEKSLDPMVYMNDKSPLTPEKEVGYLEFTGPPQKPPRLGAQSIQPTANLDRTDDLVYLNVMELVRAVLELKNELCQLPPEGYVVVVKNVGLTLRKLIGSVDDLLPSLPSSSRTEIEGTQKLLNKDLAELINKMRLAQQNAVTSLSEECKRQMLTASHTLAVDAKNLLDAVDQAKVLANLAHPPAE
Lung fibro prol – blocks proliferation of human lung fibroblasts; LL 47 human lung fibroblast viability, ATP luminescence; stronger effect = lower value; viability, % at 10 µM; hit rate 1.1% among 85,000;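 active = viability at or below 50% in the single dose screen; inactive = viability above 50%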;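 also: compound exposure lasted 72 h before the ATP readout; 100% = median luminescence of untreated cell-only wells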
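Material: Human LL 47 lung fibroblast cells | Input: 1,150 cells/well | Buffer or medium: IMEM plus 15% FBS | Compound dosing: 0.1% DMSO in all compound wells | Times: Overnight cell rest, 72 h compound treatment at 37 °C | Signal: CellTiter-Glo luminescence measuring cellular ATP | Measure: % viability versus median cells-only luminescence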
bCat KO growth – beta-catenin-lacking colon tumor cell growth suppression; HCT116 beta-catenin knockout viability, CellTiter-Glo, 60 h; stronger effect = lower value; viability, % at 10 µM; hit rate 1.5% among 140,000; AID 818;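 active = viability at or under a set limit, the compound median less 4 SD, cut at about 6% in these data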;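 also: 0% = Hyamine 1622 control at 20 µM and 100% = untreated cell control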
Active calls of the source: *; x = no result given. The entries come from a sample that favours hits as a whole.

SMILES	HCT116 PTEN-null	H69AR inhibit	HUVEC inhibit	Pyk2 oligo antag	Lung fibro prol	bCat KO growth
Cc1ccc(S(=O)(=O)N(C)c2ccc(C(=O)N3CCN(Cc4ccc5c(c4)OCO5)CC3)cc2)cc1	18.4	24.7*	91.3	-0.47	94.9	13.6
Cc1nn(C(=O)c2cccs2)c(C)c1CN1C(=O)c2ccccc2C1=O	88.4	21.2*	80.1	1.32	80.7	75.6
COc1ccc(C(=O)C(C)Oc2cccc(NC(=O)c3cccc([N+](=O)[O-])c3)c2)cc1 (stereo not given)	78.0	x	x	x	x	85.8
Brc1ccc(CSc2nnc(-c3ccccn3)n2Cc2ccco2)cc1	9.7	21.1*	52.1	-1.53	49.4*	11.1
O=C(CN1CCCN(S(=O)(=O)c2ccc(Br)cc2)CC1)Nc1ccc2c(c1)OCO2	74.3	11.8*	89.0	x	92.8	74.8
CC(C)C[C@H](N)c1nnc(S(=O)(=O)Cc2cccc(F)c2)o1	107.3	x	88.3	1.64	83.8	102.5
CC(CCc1ccccc1)NC(=O)c1nnc(Cc2ccc(Cl)cc2)o1 (stereo not given)	92.4	89.8	103.2	x	96.2	71.1
O=C(CCc1ccccc1)NC(NC(=S)Nc1ccc(Br)cc1)C(Cl)(Cl)Cl (stereo not given)	80.5	8.3*	37.2	-1.33	76.5	83.9
O=C(NCc1cccnc1)c1ccc(NC(=O)c2ccco2)cc1	98.3	74.3	93.1	0.45	103.3	91.4
COC(=O)c1[nH]c2cc(OC)ccc2c1NC(=O)c1nonc1C	76.3	29.8*	89.9	-0.02	87.7	72.0
Cc1ccc(C2=NN(C(=O)CCl)C(c3cccs3)C2)o1 (stereo not given)	2.1*	x	x	x	x	3.6*
CC1CCCN(S(=O)(=O)c2ccc(C(=O)Nc3nnc(-c4ccccc4Cl)o3)cc2)C1 (stereo not given)	8.0	30.8*	3.9*	-3.84*	46.6*	13.4
O=C(/C=C/c1ccc(S(=O)(=O)N2CCOCC2)cc1)NCc1ccccc1	101.3	x	x	x	x	90.3
CCCCOc1ccc(-c2nc(=S)[nH][nH]2)cc1	103.8	19.1*	80.1	0.08	106.2	101.1
COc1ccc(-c2nnc(COc3ccc4ccccc4c3)o2)cc1OC	92.5	76.3	79.8	-1.1	98.7	106.8
Cc1c(C(=O)Nc2ccc(F)cc2)oc2ccc(S(=O)(=O)N3CCC4(CC3)OCCO4)cc12	38.7	32.8*	67.0	-0.96	89.9	47.0
Cc1ccc(O)c(-c2cc(C(=O)Nc3ccc(S(=O)(=O)N4CC(C)OC(C)C4)cc3)[nH]n2)c1 (stereo not given)	25.7	17.3*	77.0	-0.49	89.2	33.3
CC(Oc1ccc(Cl)cc1Cl)c1nc(-c2ccc(NC(=O)c3cccnc3)cc2)no1 (stereo not given)	10.9	6.3*	72.0	-1.38	87.3	14.8
CCS(=O)(=O)N1CCC(C(=O)NCc2cc(OC)ccc2OC)CC1	108.6	105.1	90.5	-0.3	99.1	103.5
Cc1ccc(S(=O)(=O)N2CCCC2C(=O)Oc2ccccc2)cc1 (stereo not given)	99.9	101.8	99.9	0.64	95.6	105.8
CCN1CCN(c2cc(C)c3cc(NC(=O)c4ccc(OC)c(OC)c4)ccc3n2)CC1	22.5	18.6*	65.3	x	42.5*	8.1
Cc1ccc(Cl)cc1N1CCN(CC(O)COCc2ccco2)CC1 (stereo not given)	67.8	x	x	x	x	71.1
CCC(C)n1cnc2c(c1=O)c1nc3ccccc3nc1n2Cc1ccc2c(c1)OCO2 (stereo not given)	53.8	68.9	70.9	x	91.9	54.5
CCCCNC(=O)C1CC(c2c(Cl)cccc2Cl)=NO1 (stereo not given)	19.3	x	x	x	x	32.1
Cc1ccnc(NC(=S)NC(=O)/C=C/c2ccco2)c1	23.7	25.9*	64.2	0.14	71.7	19.1
SMILES	HCT116 PTEN-null	H69AR inhibit	HUVEC inhibit	Pyk2 oligo antag	Lung fibro prol	bCat KO growth
COc1ccc(NS(=O)(=O)c2cc(C)ccc2C)cc1	11.5	13.5*	62.0	-1.69	77.8	7.7
N#C/C(=C(\O)Cc1ccccc1)c1nc2ccccc2[nH]1	6.6	14.9*	71.9	-0.23	94.8	6.5
O=C(NCc1ccco1)c1cc2cc3ccc(Cl)cc3nc2o1	18.2	9.5*	68.7	-0.8	53.3	9.1
CC1CCN(C(=O)/C(=C/c2ccccc2Cl)c2ccccc2)CC1	55.0	x	x	-3.89*	x	60.5
CON1C(=O)C(=O)N(OC)C(C)(C)C1(C)C	96.2	x	x	x	x	99.2
CCn1c(=O)c(C(=O)CN2CCN(S(=O)(=O)c3cc(C)ccc3C)CC2)c(N)n(Cc2ccccc2)c1=O	55.0	x	x	x	x	55.9
O=C(CN1C(=O)c2ccccc2C1=O)c1ccccc1	103.6	93.3	95.8	-0.44	100.1	107.7
Cc1ccc(Cn2ccc(=O)c(OCc3c(Cl)cccc3Cl)c2C)cc1	39.8	25.0*	72.5	-1.39	85.5	19.1
CCCCN1C(=O)C(NC(C)=O)c2cc(Br)ccc21 (stereo not given)	65.4	24.5*	94.8	-1.24	100.4	62.1
Cc1ccc2c(c1)c1c3n2CCN(C(=O)Cn2c(-c4ccccc4)noc2=O)C3CCC1 (stereo not given)	60.5	86.3	91.7	0.93	97.5	68.7
CC(C)OC(=O)CSc1nnc(CNc2cccc(Cl)c2)n1C	91.9	97.1	96.0	0.24	92.2	89.9
CCc1nnc(N2C(=O)c3ccc(Oc4ccc([N+](=O)[O-])cc4)cc3C2=O)s1	100.0	x	x	x	x	95.5
CCOc1ccc2nc(N3CCC(C(=O)N4CCN(c5ccccn5)CC4)CC3)sc2c1	39.7	43.4	64.8	x	97.0	42.9
CN1c2ccccc2C(C)(C)C12C=Nc1c(ccc3ccccc13)O2 (stereo not given)	61.2	85.0	111.6	1.28	98.2	72.8
Cc1cccc(Nc2nc(N)c([N+](=O)[O-])c(N3CCC(C)CC3)n2)c1	48.7	x	x	x	x	43.6
c1ccc(-c2nc(N3CCN(c4ccccc4)CC3)nc(-n3ccnc3)n2)cc1	67.9	63.4	88.3	-1.73	93.5	73.7
CC(=O)c1cccc(NC(=O)NC(C)c2ccncc2)c1 (stereo not given)	93.2	89.7	92.7	-0.35	95.4	102.8
CC1(C)Cc2c(C#N)c(SCC(=O)c3ccccc3)nc(N3CCOCC3)c2CO1	73.9	48.5	66.0	-1.19	47.5*	77.1
O=C(/C=C/NNC(=O)c1ccc(Br)cc1)c1ccccc1	97.1	83.5	80.4	-1.39	85.0	89.3
Cc1ccccc1C(=O)Nc1nnc(-c2ccc(F)cc2)o1	12.7	35.6*	64.8	x	85.2	12.4
Cc1nc([N+](=O)[O-])c(Sc2nc3ccccc3[nH]2)n1Cc1ccccc1	16.5	x	x	x	x	10.7
COC(=O)Nc1nc2c(s1)CCCC2	1.0*	97.5	88.7	-0.58	96.0	1.1*
Cn1ccnc1SCC(=O)Nc1ccc2nc(SCC(=O)NC3CC3)sc2c1	102.9	37.0*	91.5	x	95.2	86.0

Assay outcomes (PubChem BioAssay)
